Activity calls are given as the source filed them. The rule behind the calls is not given here.
Assays:
[1] = tested on: A549; assay: Cytotoxicity against human lung adenocarcinoma cell line A549 assessed as inhibition of cell viability measured after 24 hrs by MTT assay; format: functional, cell-based; details: A549, 24 h
In short: (§1)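 Exponentially growing cells exposed to compound, then allowed to proliferate for two to three population doubling times; surviving cells quantified by MTT reduction by mitochondrial dehydrogenase to formazan, dissolved in DMSO and read at 570 nm.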

[2] = tested on: THP-1; assay: Cytotoxicity against human acute monocytic leukemia cell line THP1 assessed as inhibition of cell viability measured after 24 hrs by MTT assay; format: functional, cell-based; details: THP-1, 24 h; in short: as §1
[3] = tested on: MCF7; assay: Cytotoxicity against human breast cancer cell line MCF7 assessed as cell survival measured after 24 hrs by MTT assay relative to control; format: functional
In short: (§2)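 Cells in exponential growth exposed to compound, then left to proliferate for two to three population doubling times so viable, proliferating cells are told apart from non-proliferating ones. Surviving cells estimated by MTT reduction to formazan by mitochondrial dehydrogenase; formazan dissolved in DMSO and read at 570 nm.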

[4] = tested on: B16-F10; assay: Cytotoxicity against mouse melanoma cell line B16F10 assessed as inhibition of cell viability measured after 24 hrs by MTT assay; format: functional, cell-based; details: B16-F10, 24 h; in short: as §1
[5] = tested on: MCF7; assay: Cytotoxicity against human breast cancer cell line MCF7 assessed as inhibition of cell viability […] by MTT assay; format: functional, cell-based
[6] = tested on: COLO 205; assay: Cytotoxicity against human colon cancer line COLO205 assessed as inhibition of cell viability measured after 24 hrs by MTT assay; format: functional, cell-based; details: COLO 205, 24 h; in short: as §1
[7] = tested on: MCF7; assay: Induction of apoptosis in human MCF7 cells assessed as DNA laddering at IC50 concentration measured after 24 hrs by DNA laddering assay relative to control; format: functional, cell-based
In short: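 DNA from treated and untreated cells run on a gel and examined for fragmentation (laddering).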

[8] = tested on: HepG2; assay: Cytotoxicity against human liver hepatocellular carcinoma cell line HepG2 assessed as inhibition of cell viability measured after 24 hrs by MTT assay; format: functional, cell-based; details: HepG2, 24 h; in short: as §1
[9] = tested on: MCF7; assay: Induction of apoptosis in human MCF7 cells assessed as double-strand DNA break at IC50 concentration measured after 24 hrs by comet assay relative to control; format: functional, cell-based
In short: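 Treated cells embedded in low melting agarose on a microscope slide, lysed at alkaline pH, electrophoresed at high pH, then examined for comet tails as a sign of double-strand DNA breaks, with untreated cells as control.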

[10] = tested on: COLO 205; assay: Cytotoxicity against human colon cancer line COLO205 assessed as cell death measured at 10 ug/mL after 24 hrs by MTT assay; format: functional; in short: as §2
[11] = tested on: A549; assay: Cytotoxicity against human […] assessed as cell death measured at 1 ug/mL after 24 hrs by MTT assay; format: functional; in short: as §2
[12] = tested on: A549; assay: Cytotoxicity against human […] assessed as cell death measured at 10 ug/mL after 24 hrs by MTT assay; format: functional; in short: as §2
[13] = tested on: COLO 205; assay: Cytotoxicity against human colon cancer line COLO205 assessed as cell death measured at 2 ug/mL after 24 hrs by MTT assay; format: functional; in short: as §2
[14] = tested on: MCF7; assay: Cytotoxicity against human colon cancer line MCF7 assessed as cell death measured at 10 ug/mL after 24 hrs by MTT assay; format: functional; in short: as §2
[15] = tested on: MCF7; assay: Cytotoxicity against human colon cancer line MCF7 assessed as cell death measured at 5 ug/mL after 24 hrs by MTT assay; format: functional; in short: as §2
[16] = tested on: COLO 205; assay: Cytotoxicity against human colon cancer line COLO205 assessed as cell death measured at 7 ug/mL after 24 hrs by MTT assay; format: functional; in short: as §2
[17] = tested on: A549; assay: Cytotoxicity against human […] assessed as cell death measured at 2 ug/mL after 24 hrs by MTT assay; format: functional; in short: as §2
[18] = tested on: COLO 205; assay: Cytotoxicity against human colon cancer line COLO205 assessed as cell death measured at 5 ug/mL after 24 hrs by MTT assay; format: functional; in short: as §2
[19] = tested on: MCF7; assay: Cytotoxicity against human colon cancer line MCF7 assessed as cell death measured at 7 ug/mL after 24 hrs by MTT assay; format: functional; in short: as §2
[20] = tested on: A549; assay: Cytotoxicity against human […] assessed as cell death measured at 5 ug/mL after 24 hrs by MTT assay; format: functional; in short: as §2
[21] = tested on: A549; assay: Cytotoxicity against human […] assessed as cell death measured at 7 ug/mL after 24 hrs by MTT assay; format: functional; in short: as §2
[22] = tested on: COLO 205; assay: Cytotoxicity against human colon cancer line COLO205 assessed as cell death measured at 1 ug/mL after 24 hrs by MTT assay; format: functional; in short: as §2
[23] = tested on: MCF7; assay: Cytotoxicity against human colon cancer line MCF7 assessed as cell death measured at 2 ug/mL after 24 hrs by MTT assay; format: functional; in short: as §2
[24] = tested on: MCF7; assay: Cytotoxicity against human colon cancer line MCF7 assessed as cell death measured at 1 ug/mL after 24 hrs by MTT assay; format: functional; in short: as §2

CNCCCOc1c(Br)cc(-c2cnc(Cl)c(Cc3ccc(OC)c(Br)c3)n2)cc1Br
IC50 [1]: 25.3 µM
IC50 [2]: 133 µM

COc1ccc(Cc2nc(-c3cc(Br)c(OCCCN(C)C)c(Br)c3)c[nH]c2=O)cc1Br [Ma'edamine A]
Survival [3]: 47.7%
IC50 [1]: 12.2 µM
IC50 [4]: 16.7 µM
IC50 [5]: 6.9 µM
IC50 [6]: 7.9 µM
Activity [7]: Active
IC50 [8]: 29.6 µM
Activity [9]: Active
IC50 [2]: 46.2 µM

COc1ccc(Cc2nc(-c3cc(Br)c(O)c(Br)c3)c[nH]c2=O)cc1Br
IC50 [1]: 52 µM
IC50 [2]: 125 µM

COc1ccc(Cc2nc(-c3cc(Br)c(OCCCN(C)C)c(Br)c3)cnc2Cl)cc1Br
IC50 [1]: 14.4 µM
IC50 [2]: 87.3 µM

CNCCCOc1c(Br)cc(-c2c[nH]c(=O)c(Cc3ccc(OC)c(Br)c3)n2)cc1Br [Ma'edamine B]
Survival [3]: 49.256%
IC50 [1]: 15.4 µM
IC50 [4]: 53.3 µM
IC50 [5]: 10.9 µM
IC50 [6]: 10.3 µM
Activity [7]: Active
IC50 [8]: 42.8 µM
Activity [9]: Active
IC50 [2]: 90.7 µM

COc1ccc(Cc2nc(-c3cc(Br)c(O)c(Br)c3)cnc2Cl)cc1Br
IC50 [1]: 41.2 µM
IC50 [2]: 108 µM

COc1cc([C@@H]2c3cc4c(cc3[C@@H](O[C@@H]3O[C@@H]5CO[C@@H](C)O[C@H]5[C@H](O)[C@H]3O)[C@H]3COC(=O)[C@H]23)OCO4)cc(OC)c1O [ETOPOSIDE]
Activity [10]: 100%
Activity [11]: 47.9%
Activity [12]: 100%
Activity [13]: 39.2%
Activity [14]: 51%
Activity [15]: 23.9%
Activity [16]: 100%
IC50 [5]: 16.3 µM
Activity [17]: 93.4%
IC50 [6]: 5.3 µM
Activity [18]: 78.7%
Activity [19]: 33.7%
Activity [20]: 100%
Activity [21]: 100%
Activity [22]: 17.8%
Activity [23]: 8.9%
Activity [24]: 4.3%

— ChEMBL document CHEMBL2311380, “The first total synthesis and biological evaluation of marine natural products ma'edamines A and B” (Bioorg Med Chem Lett, 2013)
